Test results: PMC12335033 (BMC Oral Health, 2025)
Where a SMILES comes first, the peptide text is derived from it.

B1: MDP-a (peptide)
peptide: CDWWSCWLDVLKD
B2: MDP-3DSS (peptide)
peptide: CPKESCNLFVLKDDSSDSSDSS
B3: CBP1495 (peptide)
peptide: CPKESCNLFVLKD

Experiments:
rat type I collagen [1] = molecular target: rat type I collagen (Rattus norvegicus, UniProt P02454+P02466); experiment: SPR affinity of peptides for type I collagen; format: binding; conditions: for Rmax: SPR, 1:1 binding; for kon: read-out: 1:1 binding ka; for koff: read-out: Kd (dissociation rate constant)
Outline: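 Rat type I collagen preconcentrated in sodium acetate (pH 5.0) and amine-coupled to a CM5 chip. Peptide in sodium acetate buffer at five concentrations, 30 µL/min; 100 s contact, 80 s dissociation. Regeneration with glycine 2.0 for 30 s. Three cycles, multicycle kinetics; K_D calculated.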

[2] = TEM/SAED/EDS of calcium phosphate; format: physicochemical; conditions: TEM; 0.1 mM peptide, pH 7.0; control: irregularly shaped aggregates
collagen membrane [3] = experiment: Calcium ion adsorption by collagen membrane, ICP-MS; conditions: 0.1 mM peptide, pH 7.0, 37 °C, 7 d, n = 9, p < 0.0001
type I collagen fiber = experiment: Collagen fiber mineralization, TEM/SAED/EDS; conditions: 0.1 mM peptide, 7 d; for electron density distribution of collagen fiber (TEM): 3.90 mM CaCl2, 3.83 mM Na2HPO4, pH 7.0, 37 °C; for SAED arc-shaped patterns (hkl) of hydroxyapatite: 37 °C, control one ring (300); for calcium and phosphate distribution (EDS) / fiber mineralization: pH 7.0, 37 °C; for fiber mineralization: TEM
Outline: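 Type I collagen fibers self-assembled in 50 mM glycine/200 mM KCl (pH 9.2), room temperature, 20 min, on nickel grids at 37 °C for 12 h, then fixed in 0.05% glutaraldehyde for 1 h. Grids immersed at 37 °C for 7 d in 3.90 mM CaCl₂/3.83 mM Na₂HPO₄ (pH 7.0) with 0.1 mM peptide, changed every 24 h. Peptide-free control. Rinsed, ethanol-dehydrated; TEM, SAED, EDS.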

collagen membrane [4] = experiment: TGA of mineralized collagen membrane; conditions: 0.1 mM peptide, 37 °C, 7 d; n = 9; p < 0.0001
[5] = Dentin slice remineralization, SEM and tubule plugging rate; design: species or system human; conditions: 0.1 mM peptide 12 h; for plugging rate of dentinal tubules vs control: SEM 3,000×, p < 0.0001; for dentinal tubule diameters (SEM surface) / mineral depth in dentin tubules (SEM cross section) / mineral growth on dentin (SEM surface): then artificial saliva pH 7.0, 2 w
Outline: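 Human third-molar crown dentin cut to 5 × 5 × 2 mm slices and polished. Etched with 35% phosphoric gel for 30 s, 5.25% NaOCl for 1 min, sonicated 10 min. Soaked in 0.1 mM peptide for 12 h, rinsed, then 2 w in artificial saliva (pH 7.0) refreshed daily. Peptide-free control. SEM of surface and cross-section; plugging rate from open-tubule counts at 3,000×; n = 9; one-way ANOVA with Tukey.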

[6] = Mechanical properties of remineralized dentin; design: species or system human; conditions: compared with MDP-a group; 2 w mineralization
Outline: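 Nanoindentation of the new mineral layer on dentin slices after 2 w of remineralization, tested alongside sound and etched slices. Conditions: 10 mN force, 10 s loading, 2 s hold, Poisson's ratio 0.28. Five points per sample, nine samples per group. Elastic modulus and microhardness derived from load–displacement curves; one-way ANOVA with Tukey.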

type I collagen = conditions: isothermal titration calorimetry and enzyme-linked immunosorbent assays; ref [14] (Lei et al.); cited from earlier work
rat type I collagen [7] = molecular target: rat type I collagen (rat, UniProt P02454 152-1207; P02466 86-1125); experiment: SPR
rat type I collagen (rat, UniProt P02454 152-1207; P02466 86-1125), sequence (P02454 152-1207, chain 1 of 2): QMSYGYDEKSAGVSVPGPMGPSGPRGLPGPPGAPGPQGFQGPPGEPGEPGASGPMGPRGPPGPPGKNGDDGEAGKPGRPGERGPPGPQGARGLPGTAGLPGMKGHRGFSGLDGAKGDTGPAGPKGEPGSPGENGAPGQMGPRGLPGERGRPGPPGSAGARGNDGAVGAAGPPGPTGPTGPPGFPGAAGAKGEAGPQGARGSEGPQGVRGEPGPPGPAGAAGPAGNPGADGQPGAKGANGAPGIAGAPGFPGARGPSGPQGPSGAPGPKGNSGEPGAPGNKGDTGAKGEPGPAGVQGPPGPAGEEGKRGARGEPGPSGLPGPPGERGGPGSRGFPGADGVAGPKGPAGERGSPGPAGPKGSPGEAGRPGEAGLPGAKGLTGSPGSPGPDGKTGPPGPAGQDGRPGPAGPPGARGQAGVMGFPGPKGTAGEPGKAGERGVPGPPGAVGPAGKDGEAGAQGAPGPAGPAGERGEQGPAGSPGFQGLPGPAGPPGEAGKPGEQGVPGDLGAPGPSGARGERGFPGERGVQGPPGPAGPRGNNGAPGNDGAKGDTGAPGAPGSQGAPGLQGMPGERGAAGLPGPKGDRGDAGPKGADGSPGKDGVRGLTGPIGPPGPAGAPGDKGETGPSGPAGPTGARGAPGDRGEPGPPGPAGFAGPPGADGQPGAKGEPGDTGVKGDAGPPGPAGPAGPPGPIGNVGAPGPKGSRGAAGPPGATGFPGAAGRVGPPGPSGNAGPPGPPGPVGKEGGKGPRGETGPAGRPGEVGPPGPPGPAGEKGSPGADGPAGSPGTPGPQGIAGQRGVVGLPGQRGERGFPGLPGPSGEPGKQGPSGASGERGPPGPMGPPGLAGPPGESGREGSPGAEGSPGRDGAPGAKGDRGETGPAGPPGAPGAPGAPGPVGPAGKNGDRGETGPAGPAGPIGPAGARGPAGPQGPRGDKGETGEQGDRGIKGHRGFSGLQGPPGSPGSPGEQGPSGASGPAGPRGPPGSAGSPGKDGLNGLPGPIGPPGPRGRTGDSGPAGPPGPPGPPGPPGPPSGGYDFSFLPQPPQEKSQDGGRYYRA
rat type I collagen (rat, UniProt P02454 152-1207; P02466 86-1125), sequence (P02466 86-1125, chain 2 of 2): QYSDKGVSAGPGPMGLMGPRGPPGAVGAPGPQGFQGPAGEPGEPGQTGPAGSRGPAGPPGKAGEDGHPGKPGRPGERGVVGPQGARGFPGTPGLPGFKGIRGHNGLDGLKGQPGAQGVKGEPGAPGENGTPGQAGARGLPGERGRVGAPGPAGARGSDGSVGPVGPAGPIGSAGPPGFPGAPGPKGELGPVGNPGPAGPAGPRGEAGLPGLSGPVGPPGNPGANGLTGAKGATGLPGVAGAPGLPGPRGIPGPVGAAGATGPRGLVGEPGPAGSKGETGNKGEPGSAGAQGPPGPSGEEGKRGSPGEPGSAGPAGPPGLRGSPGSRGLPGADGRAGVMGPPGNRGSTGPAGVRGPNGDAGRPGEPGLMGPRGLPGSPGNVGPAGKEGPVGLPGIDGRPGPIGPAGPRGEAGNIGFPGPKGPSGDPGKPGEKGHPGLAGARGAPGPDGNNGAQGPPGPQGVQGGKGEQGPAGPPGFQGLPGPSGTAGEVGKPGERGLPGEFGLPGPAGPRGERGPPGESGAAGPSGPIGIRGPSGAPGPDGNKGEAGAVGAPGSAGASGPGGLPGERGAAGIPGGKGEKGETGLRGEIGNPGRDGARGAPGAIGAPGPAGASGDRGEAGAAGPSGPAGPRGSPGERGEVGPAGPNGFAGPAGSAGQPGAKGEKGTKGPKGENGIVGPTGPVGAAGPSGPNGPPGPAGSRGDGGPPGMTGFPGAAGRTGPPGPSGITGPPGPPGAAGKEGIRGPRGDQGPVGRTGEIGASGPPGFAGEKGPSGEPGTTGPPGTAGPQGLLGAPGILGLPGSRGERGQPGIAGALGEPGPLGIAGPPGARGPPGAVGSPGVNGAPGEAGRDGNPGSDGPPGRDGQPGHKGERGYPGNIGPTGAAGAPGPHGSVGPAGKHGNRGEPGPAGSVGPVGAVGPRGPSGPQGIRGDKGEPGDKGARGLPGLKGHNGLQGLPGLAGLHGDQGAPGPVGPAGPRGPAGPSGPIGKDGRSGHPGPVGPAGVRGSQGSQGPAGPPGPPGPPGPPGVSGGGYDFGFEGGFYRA

Molecule | Rmax (rat type I collagen [1]) | kon (rat type I collagen [1]) | koff (rat type I collagen [1]) | morphology of particles [2] | electron density distribution of collagen fiber (TEM) (type I collagen fiber) | SAED arc-shaped patterns (hkl) of hydroxyapatite (type I collagen fiber) | calcium and phosphate distribution (EDS) (type I collagen fiber) | fiber mineralization (type I collagen fiber) | plugging rate of dentinal tubules vs control ([5]; artificial saliva 2 w, n = 9) | dentinal tubule diameters (SEM surface) [5] | mineral depth in dentin tubules (SEM cross section) [5] | mineral growth on dentin (SEM surface) [5] | Kd (rat type I collagen [7]) | also measured
CC(C)C[C@H](NC(=O)[C@H](CC(N)=O)NC(=O)[C@H](CS)NC(=O)[C@H](CO)NC(=O)[C@H](CCC(=O)O)NC(=O)[C@H](CCCCN)NC(=O)[C@@H]1CCCN1C(=O)[C@@H](N)CS)C(=O)N[C@@H](Cc1ccccc1)C(=O)N[C@H](C(=O)N[C@@H](CC(C)C)C(=O)N[C@@H](CCCCN)C(=O)N[C@@H](CC(=O)O)C(=O)N[C@@H](CC(=O)O)C(=O)N[C@@H](CO)C(=O)N[C@@H](CO)C(=O)N[C@@H](CC(=O)O)C(=O)N[C@@H](CO)C(=O)N[C@@H](CO)C(=O)N[C@@H](CC(=O)O)C(=O)N[C@@H](CO)C(=O)N[C@@H](CO)C(=O)O)C(C)C [MDP-3DSS] (H-CPKESCNLFVLKDDSSDSSDSS-OH; N-terminus and C-terminus assumed) | 65526.7 RU | 30800 M⁻¹ s⁻¹ | 0.58 s⁻¹ | aggregated particles arranged in loose chains | uniform and dense electron distribution, with significantly increased electron density, indicating a highly mineralized structure | 002,112,401,122 | highly concentrated along the fiber axis, with a minimal presence of these ions outside the fiber | evident fiber mineralization | increased significantly | significantly reduced | 7 μm | dense mineral growth was observed on the surface and inside the dentinal tubules | – | calcium ion adsorption by collagen membrane, MDP-3DSS vs MDP-a (collagen membrane [3]): promoted the adsorption of calcium ions by collagen more effectively than MDP-a; residual mineral content (TGA) (collagen membrane [4]): highest residual mineral content; plugging rate of dentinal tubules, MDP-3DSS vs MDP-a ([5]; artificial saliva 2 w, n = 9, p = 0.0019): greater plugging rate of dentinal tubules; elastic modulus and microhardness relative to sound dentin [6]: closer to those of sound dentin group
CC(C)C[C@H](NC(=O)[C@H](CC(N)=O)NC(=O)[C@H](CS)NC(=O)[C@H](CO)NC(=O)[C@H](CCC(=O)O)NC(=O)[C@H](CCCCN)NC(=O)[C@@H]1CCCN1C(=O)[C@@H](N)CS)C(=O)N[C@@H](Cc1ccccc1)C(=O)N[C@H](C(=O)N[C@@H](CC(C)C)C(=O)N[C@@H](CCCCN)C(=O)N[C@@H](CC(=O)O)C(=O)O)C(C)C [CBP1495, reference compound] (H-CPKESCNLFVLKD-OH; N-terminus and C-terminus assumed) | 190942.7 RU | 10600 M⁻¹ s⁻¹ | 0.624 s⁻¹ | – | – | – | – | – | – | – | – | – | – | binding to type I collagen (type I collagen): can bind to type I collagen with strong affinity
CC(C)C[C@H](NC(=O)[C@H](Cc1c[nH]c2ccccc12)NC(=O)[C@H](CS)NC(=O)[C@H](CO)NC(=O)[C@H](Cc1c[nH]c2ccccc12)NC(=O)[C@H](Cc1c[nH]c2ccccc12)NC(=O)[C@H](CC(=O)O)NC(=O)[C@@H](N)CS)C(=O)N[C@@H](CC(=O)O)C(=O)N[C@H](C(=O)N[C@@H](CC(C)C)C(=O)N[C@@H](CCCCN)C(=O)N[C@@H](CC(=O)O)C(=O)O)C(C)C [MDP-a] (H-CDWWSCWLDVLKD-OH; N-terminus and C-terminus assumed) | 53152.0 RU | 32900 M⁻¹ s⁻¹ | 0.594 s⁻¹ | uneven, dense, spherical aggregated particles | increase in electron density, the distribution along the collagen fiber was notably uneven, with a substantial amount of electrons present outside the fiber | 002,300 | more scattered along the fiber axis | evident fiber mineralization | increased significantly | significantly reduced | 7 μm | dense mineral growth was observed on the surface and inside the dentinal tubules | – | –
B1 | – | – | – | – | – | – | – | – | – | – | – | – | 18 µM | –
B2 | – | – | – | – | – | – | – | – | – | – | – | – | 18.9 µM | –
B3 | – | – | – | – | – | – | – | – | – | – | – | – | 59 µM | –
